Screens: PubChem BioAssay, several laboratories
APP 5'UTR act = activators of APP 5'UTR luciferase reporter, primary screen, SH-SY5Y cells | actives 1% (n = 190,000) | AID 1276, 2008 | SH-SY5Y APP 5'UTR luciferase reporter, luminescence; zero percent = DMSO vehicle wells | activation, % at 2 µM;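 active means activation above a set limit, based on mean plus 3 SD of controls, cut at about 140% in these data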
NF-kB expr up = activators of NF-kB expression in neurons, primary screen, cell-based, HTS; actives 1.6% (n = 190,000); human neuronal cells, NF-kB reporter expression; stronger effect = higher value; fold change at 12.5 µM; in the data active means fold change above about 3.3
PERK inh = block of dimerizer-induced PERK translation repression, primary screen, PERK inhibitor project, CHO PERK-DD cells, SEAP luminescence, HTS | CHO PERK-DD fusion, SEAP luminescence translation reporter | inhibition, % at 5.6 µM | actives 0.17% (n = 220,000) | AID 1416, 2008;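 active means inhibition above the mean inhibition of all tested compounds plus 3 SD, set separately per screening campaign, cut at about 2.9% in these data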;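 further: PERK kinase domain activated by AP20187 dimerizer at 100 nM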
Target sequence (Q9NZJ5 whole entry, looked up, the tested form may be a part): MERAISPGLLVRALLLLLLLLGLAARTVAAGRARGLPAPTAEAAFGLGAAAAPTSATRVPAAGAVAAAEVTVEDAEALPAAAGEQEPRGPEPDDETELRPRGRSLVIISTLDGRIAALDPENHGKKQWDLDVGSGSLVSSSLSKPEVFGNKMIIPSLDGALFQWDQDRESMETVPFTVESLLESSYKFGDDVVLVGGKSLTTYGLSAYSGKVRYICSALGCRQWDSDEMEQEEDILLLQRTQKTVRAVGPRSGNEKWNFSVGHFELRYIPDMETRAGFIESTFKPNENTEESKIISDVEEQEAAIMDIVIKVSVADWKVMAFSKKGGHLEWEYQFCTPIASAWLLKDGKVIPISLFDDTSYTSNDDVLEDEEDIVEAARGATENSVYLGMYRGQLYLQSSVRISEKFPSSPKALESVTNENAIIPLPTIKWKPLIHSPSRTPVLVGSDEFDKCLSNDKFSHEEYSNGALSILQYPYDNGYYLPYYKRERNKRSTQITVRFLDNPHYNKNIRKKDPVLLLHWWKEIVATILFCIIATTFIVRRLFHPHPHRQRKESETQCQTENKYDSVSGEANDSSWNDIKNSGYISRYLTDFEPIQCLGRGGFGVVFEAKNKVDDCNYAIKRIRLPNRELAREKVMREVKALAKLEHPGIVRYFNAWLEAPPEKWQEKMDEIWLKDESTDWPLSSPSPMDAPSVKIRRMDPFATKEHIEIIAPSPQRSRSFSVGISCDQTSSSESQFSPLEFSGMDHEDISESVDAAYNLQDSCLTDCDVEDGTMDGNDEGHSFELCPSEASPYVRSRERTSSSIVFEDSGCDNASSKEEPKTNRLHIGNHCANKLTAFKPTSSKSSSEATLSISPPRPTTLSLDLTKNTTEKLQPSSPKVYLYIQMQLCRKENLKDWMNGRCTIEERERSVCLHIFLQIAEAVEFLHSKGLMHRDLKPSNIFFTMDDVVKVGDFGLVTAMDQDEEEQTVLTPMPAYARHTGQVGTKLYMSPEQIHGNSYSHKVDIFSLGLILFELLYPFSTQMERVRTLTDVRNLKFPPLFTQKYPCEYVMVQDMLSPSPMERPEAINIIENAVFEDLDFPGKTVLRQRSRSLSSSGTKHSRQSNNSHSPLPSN
AHR act = AHR activators, primary screen, cell-based, luminescence, luciferase reporter, human; Aryl hydrocarbon receptor (Homo sapiens), P35869; actives 2.5% (n = 320,000); activation, % at 5 µM; AHR-responsive luciferase reporter cells; in the data active means activation above about 47%
STAT1 activator = STAT1 signaling activators, primary screen, cell-based, HTS, luciferase reporter; NIH 3T3 STAT1-luciferase reporter, IFN-gamma, luminescence; 100% = IFN-gamma alone, no compound; activation (% of control), % at 5.5 µM; actives 2.6% (n = 200,000); AID 932, 2007;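 active means activation above the screen-wide mean activation plus 3 SD, cut at about 130% in these data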
Mdm2 ligase inh = MDM2-luciferase reporter signal enhancers, primary screen, MDM2 E3 ligase inhibitor project, cell-based, luminescence, 1536-well | actives 0.11% (n = 210,000) | cell-based MDM2 ubiquitination luciferase reporter, 2 h; 0 = plate control, 100 = twice control, blank-subtracted | E3 ubiquitin-protein ligase Mdm2 (Homo sapiens), Q00987 | AID 1230, 2008 | signal enhancement, % at 5 µM;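 active means signal enhancement of 30% or more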;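 further: luminescence tracks abundance of the self-degrading MDM2-luciferase fusion protein; higher signal means inhibition of MDM2 E3 ligase activity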
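System: stable MDM2–luciferase fusion reporter cells / Input: 2000 cells seeded into each well / Schedule: 4 h settle plus 2 h compound, 37 °C / Compound: single-point 5 µM / Buffer or medium: cells held in DMEM / Benchmarks: control and blank well means / Evaluation: percent signal gain over controls, blank-subtracted / Measured by: luciferase luminescence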
A number is an active result; . = inactive; / = not tested or not shown. Sampled rows, rich in hits. Any-hit rate of the full collection: about 4.5%.

SMILES | APP 5'UTR act | NF-kB expr up | PERK inh | AHR act | STAT1 activator | Mdm2 ligase inh
COc1cccc(/C=N/NC(=O)c2cnn(-c3ccccc3)c2N)c1 | / | / | . | 68 | / | .
CCOCCn1c(CN2CCc3ccccc3C2)nc2c1c(=O)n(C)c(=O)n2C | / | / | . | . | / | .
O=C(Nc1ccc(F)cc1)c1cccc(C(=O)Nc2ccc(F)cc2)c1 | / | / | / | 51 | / | /
Cc1cc(N)ccc1N1CCCC1 | . | . | . | . | . | .
CCC(C)/C(C)=N/NC(=O)c1ccccc1OCCOc1ccccc1 (stereo not drawn) | . | . | . | 78.6 | . | .
O=C(/C=C/Nc1ccc(F)c(F)c1)c1ccc(Br)cc1 | 163 | 8.1 | . | . | 141 | .
O=C(NCCc1ccccc1)c1ccccc1F | . | 3.31 | . | . | . | .
CC(C)C(=O)Nc1cccc(-c2cn3ccccc3n2)c1 | . | . | . | . | . | .
COc1cccc(-c2c(-c3cc(OC)cc(OC)c3)n(C)c3ccc(-c4cnc(N5CCOCC5)nc4)cc23)c1 | / | / | / | . | / | /
Cc1ccc(CNC(=O)CS(=O)(=O)c2cn(CC(=O)N3CCOCC3)c3ccccc23)cc1 | / | / | / | . | / | /
O=C1CC(c2ccccc2)Sc2nc3ccccc3n21 (stereo not drawn) | 168 | . | . | . | 132 | .
COc1ccccc1N1CCN(Cc2ccc(OC)c(OC)c2OC)CC1 | . | . | . | . | . | .
Cc1cccc(OCC(=O)Nc2ccc(C(=O)c3ccc(C(=O)O)cc3)cc2)c1 | . | . | . | . | . | .
Cc1nc2ccc(NC(=O)c3ccc(Cl)s3)cc2s1 | . | . | . | . | 145.9 | .
[O-]/[N+](=C/c1ccc(F)cc1)c1ccc(Cl)cc1 | . | 4 | . | 64 | . | .
Cc1ccc(OCCNCC(O)COc2ccccc2)cc1 (stereo not drawn) | / | / | / | 66 | / | /
CCOCCCNC(=O)C1c2ccccc2C(=O)N2CCc3ccccc3C12 (stereo not drawn) | . | . | . | 76.2 | . | .
O=c1c2oc3ccccc3c2[nH]c(=S)n1-c1ccc(F)cc1 | . | . | . | 57 | . | .
COc1cccc(Nc2nc3ccc(OC)cc3s2)c1 | 194.6 | 4.74 | . | . | 129.3 | .
Cc1ccc(C)c(OCC(=O)Nc2cc(C(=O)O)cc(C(=O)O)c2)c1 | . | . | 3.4 | . | . | .
CC(C)(C)c1ccc(/C=C/C(=O)N2CCN(c3ncccn3)CC2)cc1 | . | . | . | . | . | .
COc1ccc(OC(=O)c2cnn(-c3ccccc3)c2C)cc1 | . | 5.93 | . | . | 150.5 | .
CC1CC1C(=O)N(C)CC(=O)Nc1ccccc1Br (stereo not drawn) | / | / | / | . | / | /
Cc1ccc2cc(CCNC(=O)c3cccs3)c(=O)[nH]c2c1 | . | . | . | . | 139 | /
CN(C)c1ccc(NC(=O)Oc2ccccc2)cc1 | . | . | . | . | 130 | .
SMILES | APP 5'UTR act | NF-kB expr up | PERK inh | AHR act | STAT1 activator | Mdm2 ligase inh
Cc1ccc(OCC(=O)N/N=C\c2c(C)n(C)c3ccccc23)c([N+](=O)[O-])c1 | . | . | . | 60.5 | . | .
Cc1cc(Cl)c2ccc(Cl)cc2n1 | / | / | . | . | / | .
CC(=O)OCc1nc2ccccc2s1 | . | . | . | . | 135 | .
O=C1N=C(N2CCCCC2)S/C1=C\c1ccc(Cl)cc1 | / | / | / | . | / | /
COc1ccc(CN2CCCC(C(=O)c3cccc(C(F)(F)F)c3)C2)cc1O (stereo not drawn) | . | . | . | . | . | .
CCC(=O)Nc1cccc(-c2nnc(SCC(=O)c3ccccc3)n2C)c1 | . | . | . | . | 148 | .
COc1ccc(C(=O)Nc2nc(-c3cccs3)cs2)cc1 | . | . | . | . | 137.1 | .
CNC(=S)N/N=C(\C)c1ccc2c(c1)OCCO2 | . | . | . | 48.4 | . | .
Cc1cc(C)cc(NC(=S)N2CCC(NC(=O)c3ccco3)CC2)c1 | / | / | / | . | / | /
O=C(O)c1cccc(N/N=C/c2ccc(-c3ccccc3)cc2)c1 | . | 16.3 | . | / | . | .
COc1cc(/C=C(\C#N)C(=O)Nc2ccccc2C(=O)O)cc(Cl)c1OC | . | . | . | . | . | .
COc1ccc(S(=O)(=O)NCC(=O)N(CC2CCCO2)C(C(=O)NC2CCCC2)C(C)C)cc1 (stereo not drawn) | / | / | / | . | / | /
Cc1ccc2nc(NC(=O)c3cccs3)sc2c1 | 162.7 | 10.6 | . | 63.8 | 128.6 | .
Cc1ccc(C(=O)Nc2ccc(C(F)(F)F)n(C)c2=O)cc1 | . | . | . | . | 133.0 | .
O=C(COC(=O)Cn1cnc2ccccc21)Nc1ccc(F)c(F)c1 | / | / | / | . | / | /
C/C(=N\NC(=S)Nc1ccc(C(C)C)cc1)c1ccc2c(c1)OCO2 | . | . | . | . | . | .
Cc1cnccc1CN(C)Cc1cn(C)nc1-c1cccc(Cl)c1 | . | . | . | 67.0 | . | .
Cc1ccc2nc(SCC(=O)NCc3ccco3)c(C#N)cc2c1 | 137.3 | . | . | . | . | .
N/C(=N/OC(=O)c1ccccc1Cl)c1ncc([N+](=O)[O-])s1 | / | / | . | 54.1 | / | .
O=C(O)CN1C(=O)/C(=C\c2cc(Br)ccc2OCc2ccc(Cl)cc2Cl)SC1=S | / | / | / | 63.8 | / | /
O=C(Nc1ccc(-c2nc3cccnc3s2)cc1)c1ccc(Br)o1 | . | . | . | / | 131.4 | .
O=C(c1ccc(Cl)nc1)c1cccs1 | / | / | . | 54 | / | /
COc1ccccc1-n1cc(C(=O)NCC(=O)N2CCN(c3ccccc3)CC2)c2ccccc2c1=O | . | . | . | . | 135.6 | .
CCOC(=O)c1c(NC(=O)COC(=O)Cn2cnc3c2c(=O)n(C)c(=O)n3C)sc(C)c1CC | / | / | / | . | / | /
c1ccc2nc(-c3nccs3)ccc2c1 | . | . | . | . | 131 | .
SMILES | APP 5'UTR act | NF-kB expr up | PERK inh | AHR act | STAT1 activator | Mdm2 ligase inh
CCN(CC)S(=O)(=O)c1cccc(-c2cn3cc(C)ccc3n2)c1 | . | . | . | . | . | .
COc1c(Br)cc(/C=N/n2c(-c3ccccc3)n[nH]c2=S)c(O)c1Br | / | / | / | . | / | /
S=c1nc(-c2ccc(Br)cc2)[nH]c2ccccc12 | / | / | 3.0 | . | / | .
COc1ccc(C(=O)COc2nc(C)cc(C)c2C#N)cc1 | . | . | . | 47.2 | . | .
Cc1ccc(NC(=O)C2Cc3ccccc3C(=O)O2)cc1 (stereo not drawn) | . | . | . | . | 134.6 | .
O=C(Nc1nc2cc3c(cc2s1)OCO3)C1CC1 | / | / | . | 57.0 | / | .
Cc1ccccc1/C=N/Nc1nc2ccccc2[nH]1 | . | . | . | 65.2 | . | .
CCC(C(=O)Nc1sc(C(N)=O)c(C)c1C(=O)OC)c1ccccc1 (stereo not drawn) | . | . | . | . | . | .
N#CC1(NC(=O)CSc2n[nH]c(-c3ccccc3)n2)CCCCC1 | / | / | / | . | / | /
